In ChEMBL document CHEMBL4251598, “Development of novel bis-pyrazole derivatives as antitumor agents with potent apoptosis induction effects and DNA damage” (Eur J Med Chem, 2018):
Activity calls are given as the source filed them. The calls are words filed in the database; no cut-off is given here.

How the values were obtained:
[1] = test system: SMMC-7721; experiment: Antiproliferative activity against human SMMC7721 cells assessed as inhibition of cell proliferation at 25 uM after 72 hrs by MTT assay relative to control; type: functional; details: SMMC-7721, 72 h
Summary of the method: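 Cells in DMEM with 10% FBS, plated at 10^4 cells/mL, adhered overnight. Treated at 25 μM for 72 h. MTT added for the last 4 h, formazan dissolved in DMSO, A570 read. Inhibition expressed as percent of untreated. Mean + SD from three separate measurements.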

[2] = test system: HCT-116; experiment: Antiproliferative activity against human HCT116 cells after 72 hrs by MTT assay; type: functional, cell-based; details: HCT-116, 72 h
Summary of the method: (§1)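 Cells in DMEM with 10% FBS, 10^4 cells/mL, adhered overnight at 37 °C, 5% CO2. Treated in triplicate with a range of concentrations for 72 h. MTT (5 mg/mL solution) added for the last 4 h, formazan dissolved in DMSO, absorbance read at 570 nm. IC50 calculated from percent inhibition. Mean ± SD of three independent experiments.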

[3] = test system: SGC-7901; experiment: Antiproliferative activity against human SGC7901 cells after 72 hrs by MTT assay; type: functional, cell-based; details: SGC-7901, 72 h; summary of the method: as §1
[4] = test system: SMMC-7721; experiment: Antiproliferative activity against human SMMC7721 cells after 72 hrs by MTT assay; type: functional, cell-based; details: SMMC-7721, 72 h; summary of the method: as §1
[5] = test system: PC-3; experiment: Induction of apoptosis in human PC3 cells; type: functional, cell-based
[6] = test system: SMMC-7721; experiment: Induction of DNA double stranded breaks in human SMMC7721 cells assessed as increase in H2AX phosphorylation at S139 at 0.8 uM after 72 hrs by Western blot analysis; type: functional, cell-based
Summary of the method: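 SMMC-7721 cells treated with vehicle, compound at 0.2, 0.8 or 3.2 μM, or ADM for 72 h. Lysates immunoblotted for H2AX pS139, p-p53 (Ser15), total p53 and β-actin, with ECL detection. Signals quantified by densitometry relative to β-actin, mean ± SD of three experiments.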

[7] = test system: SMMC-7721; experiment: Induction of apoptosis in human SMMC7721 cells assessed as apoptotic cells at 3.2 uM after 72 hrs by FITC-Annexin-V/7AAD/propidium iodide staining based flow cytometry relative to control; type: functional
Summary of the method: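 SMMC-7721 cells cultured overnight, then treated in triplicate with 0.2, 0.8 or 3.2 μM, vehicle, or ADM (3.2 μM) for 72 h. Stained with annexin V and PI (methods section: APC-annexin V/7-AAD) for 15 min at room temperature. Mean ± SD of three independent experiments.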

Compound	inhibition at 25 µM [1] [%]	IC50 [2] [µM]	IC50 [3] [µM]	IC50 [4] [µM]	other results
CCc1nn(C)c(CO/N=C/c2c(C)nn(C)c2Oc2cccc(C)c2)c1Cl	< 80				
CCc1nn(C)c(CO/N=C/c2c(C)nn(C)c2Oc2ccccc2Cl)c1Cl	< 80				
Cc1nn(C)c(Oc2ccc(OC(F)(F)F)cc2)c1/C=N\OCc1c(Cl)c(-c2ccc(Cl)cc2)nn1C	80	3.02	3.22	8.67	
Cc1ccc(Oc2c(/C=N\OCc3c(Cl)c(-c4ccc(F)cc4)nn3C)c(C)nn2C)cc1	80	2.91	4.62	5.23	
O=c1[nH]cc(F)c(=O)[nH]1 [FLUOROURACIL]		29.5	34.4	37.8	
CCc1nn(C)c(CO/N=C\c2c(C)nn(C)c2Oc2ccc(OC(F)(F)F)cc2)c1Cl	< 80				
Cc1nn(C)c(Oc2ccc(Br)cc2)c1/C=N\OCc1c(Cl)c(-c2ccc(Cl)cc2)nn1C	80	5.91	5.96	7.13	
COc1ccc(Oc2c(/C=N\OCc3c(Cl)c(-c4ccc(F)cc4)nn3C)c(C)nn2C)cc1	80	1.18	2.84	2.05	
Cc1nn(C)c(Oc2ccc(OC(F)(F)F)cc2)c1/C=N\OCc1c(Cl)c(-c2ccc(F)cc2)nn1C	80	2.31	2.97	5.21	
Cc1nn(C)c(Oc2ccc(F)cc2)c1/C=N\OCc1c(Cl)c(-c2ccc(Cl)cc2)nn1C	80	7.25	4.43	3.23	
CCc1nn(C)c(CO/N=C/c2c(C)nn(C)c2Oc2ccccc2OC)c1Cl	< 80				
CCc1nn(C)c(CO/N=C\c2c(C)nn(C)c2Oc2ccc(OC)cc2)c1Cl	< 80				
CCc1nn(C)c(CO/N=C/c2c(C)nn(C)c2Oc2ccc(F)cc2)c1Cl	< 80				
CCc1nn(C)c(CO/N=C/c2c(C)nn(C)c2Oc2ccc(I)cc2)c1Cl	< 80				
CCc1nn(C)c(CO/N=C/c2c(C)nn(C)c2Oc2ccccc2C)c1Cl	< 80				
CCc1nn(C)c(CO/N=C/c2c(C)nn(C)c2Oc2ccc(Br)cc2)c1Cl	< 80				
CCc1nn(C)c(CO/N=C/c2c(C)nn(C)c2Oc2ccc(Cl)cc2)c1Cl	< 80				
Cc1nn(C)c(Oc2ccc(Cl)cc2)c1/C=N\OCc1c(Cl)c(-c2ccc(F)cc2)nn1C	80	6.03	8.11	7.97	
CCc1nn(C)c(CO/N=C/c2c(C)nn(C)c2Oc2cccc(Cl)c2)c1Cl	< 80				
Cc1nn(C)c(Oc2ccc(Cl)cc2)c1/C=N\OCc1c(Cl)c(-c2ccc(Cl)cc2)nn1C	80	4.67	7.51	6.82	
Cc1nn(C)c(Oc2ccc(F)cc2)c1/C=N\OCc1c(Cl)c(-c2ccc(F)cc2)nn1C	80	8.02	7.08	6.64	
CCc1nn(C)c(CO/N=C\c2c(C)nn(C)c2Oc2ccccc2OC(F)(F)F)c1Cl	< 80				
CCOC(=O)c1cc(-c2ccccc2)nn1Cc1ccc(Cl)nc1					IC50 [5]: 15.2 µM
COc1cccc2c1C(=O)c1c(O)c3c(c(O)c1C2=O)C[C@@](O)(C(=O)CO)C[C@@H]3O[C@H]1C[C@H](N)[C@H](O)[C@H](C)O1.Cl [DOXORUBICIN HYDROCHLORIDE]	80	2.31	4.12	2.67	Activity [6]: Active; Activity [7]: 47.5%
Cc1ccc(Oc2c(/C=N\OCc3c(Cl)c(-c4ccc(Cl)cc4)nn3C)c(C)nn2C)cc1	80	2.85	3.73	5.84	
CCc1nn(C)c(CO/N=C/c2c(C)nn(C)c2Oc2ccc(C)cc2)c1Cl	< 80				
CCc1nn(C)c(CO/N=C/c2c(C)nn(C)c2Oc2ccccc2F)c1Cl	< 80				
